Measured values from different studies.
Each line is one published result; the experiments were not run side by side.
Target: Tyrosine-protein kinase ABL2 (ABL2, Homo sapiens, UniProt P42684)

SMILES	test	conditions	quantity	value
O=c1[nH]c2ccccc2n1C1CCN(Cc2ccc(-c3[nH]c4cc5ncnc5cc4nc3-c3ccccc3)cc2)CC1	cell-free assay	0.5 µM	remaining signal	96.8%
Cn1cc(-c2cccc(N3CCc4c(sc5c4CC(C)(C)C5)C3=O)c2CO)cc(Nc2ccncn2)c1=O	enzyme activity, inhibitor	1 µM	inhibition	4%
CC(C)(C)c1cc(C=C(C#N)C#N)cc(Br)c1O	enzyme activity, inhibitor	0.5 µM	remaining activity	57.1%
Cn1cncc1[C@](O)(COc1ccc(C#N)cc1-c1ccc(OC(F)(F)F)cc1)c1ccc(C#N)cc1	cell-free assay, competition with immobilised ligand	1 µM	remaining binding	83%
COc1ncccc1-c1cnn2ccc(N3CCN(C(=O)OC(C)C)CC3)nc12	binding, competition with immobilised ligand	1 µM	remaining binding	100%
Cn1cc(-c2cc(F)cc(N3CCn4c(cc5c4CCCC5)C3=O)c2CO)cc(Nc2ccc(N3CCN(C4COC4)CC3)cn2)c1=O	enzyme activity, inhibitor	0.1 µM	inhibition	11%
Nc1ncc(-c2nc(N3CCOCC3)nc(N3CCOCC3)n2)c(C(F)F)n1	binding, competition with immobilised ligand	10 µM	remaining binding	99%
C#Cc1n[nH]c2c(-c3cn([C@@H](C)c4ccccn4)c(=O)[nH]c3=O)cc(F)cc12	enzyme activity, inhibitor	0.1 µM	inhibition	5.9%
COc1cc(Nc2ncc(F)c(Nc3ccc4c(n3)NC(=O)C(C)(C)O4)n2)cc(OC)c1OC	binding, competition with immobilised ligand	10 µM	inhibition	77%
C#Cc1n[nH]c2c(-c3cn([C@@H](C)c4ccccc4)c(=O)[nH]c3=O)cc(F)cc12	enzyme activity, inhibitor	0.1 µM	inhibition	2.4%
Cc1nn(C)cc1-c1nc2c(N3CCN(Cc4ccc(Cl)cc4)CC3)c(Cl)cnc2[nH]1	binding, competition with immobilised ligand	1 µM	remaining binding	100%
